UBC13 inh = inhibitors of human UBC13 polyubiquitin chain formation | TR-FRET | inhibition, % at 20 µM | 0.47% of 330,000 active | P61088; in the data active = inhibition above about 45%, passing the limit was not always enough
MEKK2wt PB1 HTS = raises or lowers MEK5 binding to wildtype human MEKK2 PB1 domain; bead flow cytometry, Alexa488-MEK5 binding to MEKK2 WT; actives lie on both sides; Q9Y2U5; binding response (% of control), % at 10 µM; 1.1% of 290,000 active; in the data active = binding response below about 67% or above about 130%
Apaf-1 inh = blocks human Apaf-1 apoptosome activity. O14727. reconstituted apoptosome caspase-3 activity, DEVD-Rh110 fluorescence. inhibition, % at 20 µM. 0.71% of 330,000 active; active = inhibition of at least 40% at 20 µM;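 note: plate controls were DMSO wells for no effect and DEVD-CHO caspase inhibitor wells for full effect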
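detection = Rh110 fluorescence intensity | test system = biochemical Apaf-1 apoptosome reconstitution | also added = cytochrome c and DEVD-Rh110 substrate | schedule = 30 min plus 50 min, RT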
MEKK3 PB1 HTS = modulators (inhibitors or enhancers) of MEK5 binding to human MEKK3 PB1 domain | binding response (% of control), % at 10 µM | AID 1529 | bead-based flow cytometry, Alexa488-MEK5 binding to MEKK3; actives lie on both sides; 0 = blocked by unlabeled MEK5, 100 = vehicle | Q99759 | 1.4% of 290,000 active;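 active = binding response more than 3 SD above or below the average of its plate-row segment, actives on both sides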;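 note: Alexa488 bead fluorescence after subtracting the streptavidin-only scavenger bead signal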
Target sequence (Q99759 whole entry, looked up, the tested form may be a part): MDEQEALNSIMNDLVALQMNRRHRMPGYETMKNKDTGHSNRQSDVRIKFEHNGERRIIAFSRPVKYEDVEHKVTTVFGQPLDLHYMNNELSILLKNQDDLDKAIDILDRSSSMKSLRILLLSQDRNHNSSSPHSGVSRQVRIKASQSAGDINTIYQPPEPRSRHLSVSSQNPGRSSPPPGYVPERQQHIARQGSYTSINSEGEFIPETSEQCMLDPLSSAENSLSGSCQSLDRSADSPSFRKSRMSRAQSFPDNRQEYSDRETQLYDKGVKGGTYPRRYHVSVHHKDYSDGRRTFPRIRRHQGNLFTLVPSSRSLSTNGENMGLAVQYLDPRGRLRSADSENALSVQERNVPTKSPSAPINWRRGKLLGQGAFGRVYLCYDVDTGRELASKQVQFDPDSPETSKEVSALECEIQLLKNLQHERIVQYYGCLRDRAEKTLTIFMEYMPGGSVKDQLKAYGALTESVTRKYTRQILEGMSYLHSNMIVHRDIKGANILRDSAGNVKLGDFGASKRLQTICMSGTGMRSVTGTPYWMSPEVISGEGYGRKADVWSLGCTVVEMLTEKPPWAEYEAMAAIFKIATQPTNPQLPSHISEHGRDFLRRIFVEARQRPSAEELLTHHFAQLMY
MEKK2mut PB1 HTS = signal of MEK5 binding to mutant human MEKK2 PB1 domain | bead flow cytometry, Alexa488-MEK5 binding to MEKK2 mutant | percent response, % at 10 µM | 0.35% of 290,000 active | AID 1530; in the data active = percent response above about 24%, passing the limit was not always enough
MEKK2wt confirm = raises or lowers MEK5 binding to wildtype human MEKK2, retest. binding response (% of control), % at 10 µM. shares compounds with MEKK3 PB1 HTS. bead flow cytometry, Alexa488-MEK5 binding to MEKK2 WT; actives lie on both sides. 2.4% of 5,900 active; in the data active = binding response below about 16% or above about 210%; inactive = in between
MEKK2mut confirm = signal of MEK5 binding to mutant human MEKK2, retest | AID 1893 | percent response, % at 10 µM | shares compounds with MEKK3 PB1 HTS | bead flow cytometry, Alexa488-MEK5 binding to MEKK2 mutant | 2% of 5,900 active; in the data active = percent response mostly above about 71%, no sharp cut-off; inactive = mostly below about 38%;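 note: higher means compound restores mutant binding toward wildtype level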
MEKK3-MEK5 inh = MEKK3-MEK5 PB1 inhibition, single concentration confirmation. 1.8% of 5,900 active. AID 1894. bead flow cytometry, Alexa488-MEK5 binding to MEKK3; stronger effect = lower value. shares compounds with MEKK3 PB1 HTS. binding response (% of control), % at 10 µM;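 active = binding response below 72% of control, or above a set upper limit, though filed actives all read lower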;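 note: 100% = DMSO only wells and 0% = binding blocked by excess unlabeled MEK5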
Casp3 UBC13 ctr = inhibits human caspase-3 in UBC13 counter-screen; shares compounds with UBC13 inh; Recombinant caspase-3, Caspase-Glo 3/7 luminescence, 60 min; inhibition, % at 20 µM; 4% of 1,400 active; AID 488856;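 active = mean inhibition across replicates above about 26%, limit read from the data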;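 note: plate controls were DMSO with caspase-3 for no effect and DMSO wells lacking enzyme for full effect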
UBC13 conf = confirmation of human UBC13 polyubiquitin inhibitors; UBC13 polyubiquitination, TR-FRET, biochemical; shares compounds with UBC13 inh; inhibition, % at 10 µM; 68% of 1,400 active; in the data active = inhibition above about 45%
The depositor's hits bear a star; . = not tested or not shown; [ ] = remark or other dose. Only some compounds are listed: those with a hit (about 2.9% of all), similar ones and a draw of the others.

SMILES | UBC13 inh | MEKK2wt PB1 HTS | Apaf-1 inh | MEKK3 PB1 HTS | MEKK2mut PB1 HTS | MEKK2wt confirm | MEKK2mut confirm | MEKK3-MEK5 inh | Casp3 UBC13 ctr | UBC13 conf
Cc1ccc2nc(/N=C(\N)NC(=O)NC3CCCCC3)nc(C)c2c1 | 49* | 141* | 15 | 103 | 25 | 135 | 27 | 108 | 1 | 68*
Cc1nc(Nc2cnc(/C=C/c3cc(C(=O)Nc4cccc(C(F)(F)F)c4)ccc3C)cn2)cc(N2CCNCC2)n1 | 88* | 136 | 75* | 47*[inhibitor] | 10 | 128 | 15 | 43* | 5 | 116*
CCN=C1S/C(=C\c2cn(CC)c3ccccc23)C(=O)N1CC | -3 | 100 | 6 | 93 | -2 | . | . | . | . | .
O=S(=O)(NCc1ccco1)c1ccc(Cl)nc1 | -15 | 102 | 3 | 105 | 0 | . | . | . | . | .
C#CCOCCOCCOCCNc1nc(N2CCN(C(=O)[C@H]([C@@H](C)CC)n3cc([C@@H](N)CC(C)C)nn3)CC2)nc(N2CCN(C(=O)[C@H]([C@@H](C)CC)n3cc([C@@H](N)CC(C)C)nn3)CC2)n1 | 66* | 223* | 10 | 116 | 87* | 180 | 45 | 104 | -1 | 56*
O=C(C[n+]1ccccc1)Nc1ccccc1 | -2 | . | -14 | . | . | . | . | . | . | .
O=C1/C(=C/c2cccc([N+](=O)[O-])c2)CSc2ccc(Cl)cc21 | 49* | 96 | -15 | 100 | -4 | . | . | . | 1 | 83*
OCC[C@H]1C[C@@H](O)[C@H](O)[C@]2(Cc3ccccc3CCO2)O1 | 5 | . | -6 | . | . | . | . | . | . | .
CCCn1c(SCC(=O)c2cc(C)n(-c3cc(C)on3)c2C)n[nH]c1=O | 0 | . | 4 | . | . | . | . | . | . | .
CCn1c(=O)c([N+](=O)[O-])c(NCCc2ccccc2)c2ccccc21 | 4 | 117 | 4 | 111 | 6 | . | . | . | . | .
CC(C)(C)c1ccc(/C=C(\C#N)C(=O)NC2CC2)cc1 | -1 | . | 5 | . | . | . | . | . | . | .
COc1ccc(C[C@H]2CN3C(=NC[C@@H]3Cc3ccc(O)cc3)N2C[C@H](C)NC(=O)c2ccc(C)c(Br)c2)cc1 | 59* | 157* | 28 | 117 | 80* | 4.0*[inhibitor] | -47 | 2.0* | -1 | 52*
CN=CC1=C(O)c2ccccc2C1=O | -8 | 110 | -22 | 107 | 6 | . | . | . | . | .
CCCOc1ccc(/C=N/NC(=O)CSCc2ccc([N+](=O)[O-])cc2)cc1OCC | 90* | 106 | 13 | 135* | 1 | 104 | 8 | 106 | -4 | 93*
CCCCCCOc1ccc(/C(C)=N/NC2=NCCN2)cc1 | 60* | 204* | 38 | 112 | 36* | 205 | 64 | 111 | -3 | 85*
Cc1ccc(CN2CCC(CNC(=O)c3ccc(NC(=O)C4=CSCCO4)cc3)CC2)cc1 | 72* | 120 | -3 | 101 | 6 | . | . | . | -1 | 96*
C#CCOCCOCCOCCNc1nc(N2CCN(C(=O)[C@H](CCCCN)n3cc([C@@H](N)C(C)CC)nn3)CC2)nc(N2CCN(C(=O)[C@H](CCCCN)n3cc([C@@H](N)CC(C)C)nn3)CC2)n1 (some centres undefined) | 105* | 180* | -16 | 111 | 60* | 173 | 47 | 109 | 3 | 112*
CC(=O)Nc1ccc(NC(=O)C(C)Sc2nnc(-c3ccc4c(c3)OCO4)o2)cc1 (centres undefined) | 15 | . | -15 | . | . | . | . | . | . | .
CCSC1=NCCN1C(=O)c1ccc(S(=O)(=O)N(C)C)cc1 | 9 | 99 | -3 | 99 | 3 | . | . | . | . | .
COc1ccc(-c2nc3ccccc3c(=O)n2CCOc2cc(C)ccc2C)cc1 | 9 | 100 | 1 | 100 | -1 | . | . | . | . | .
C#CCOCCOCCOCCNc1nc(N2CCN(C(=O)CCCCCCCCCCNC(=O)[C@H](CCCCN)n3cc(CCCC(=O)O)nn3)CC2)nc(N2CCN(C(=O)CCCCCCCCCCNC(=O)[C@H](CCCN=C(N)N)n3cc(C[C@@H](C)CC)nn3)CC2)n1 | 123* | . | 76* | . | . | . | . | . | -1 | 126*
Cc1ccc(C2=NN(S(=O)(=O)c3ccccc3)C(c3ccco3)C2)cc1 (centres undefined) | 3 | . | 0 | . | . | . | . | . | . | .
CCC1(CC)Cc2ccccc2-c2nc(NN)[nH]c(=O)c21 | 2 | 101 | -11 | 104 | 0 | . | . | . | . | .
COC(=O)C1=C(C)N(Cc2ccccc2)C(=NCc2cccc(C(F)(F)F)c2)N[C@H]1c1cccc(F)c1 | 97* | 208* | 37 | 108 | 89* | 221* | 64 | 108 | -4 | 84*
CCc1nnc(NC(=O)CSc2ccc(-c3cccs3)nn2)s1 | -21 | 83 | 11 | 90 | -11 | . | . | . | . | .
SMILES | UBC13 inh | MEKK2wt PB1 HTS | Apaf-1 inh | MEKK3 PB1 HTS | MEKK2mut PB1 HTS | MEKK2wt confirm | MEKK2mut confirm | MEKK3-MEK5 inh | Casp3 UBC13 ctr | UBC13 conf
CCN(CCCNC(=O)c1cc2c(-c3cccc(OC)c3)nn(C)c2s1)Cc1ccccc1 | 49* | 149* | 7 | 108 | 31* | 166 | 50 | 107 | -5 | 47*
CC(C)C[C@H](N)c1cn([C@@H](Cc2cc3ccccc3[nH]2)C(=O)N2CCNCC2)nn1 | 72* | 147* | -12 | 106 | 32 | 136 | 53 | 106 | 7 | 77*
CN(C)C(=O)c1ccccc1NC(=O)Cc1cccc2ccccc12 | 2 | 99 | -4 | 95 | -1 | . | . | . | . | .
O=C(N/N=C/c1ccc2c(c1)OCO2)C(=O)Nc1cccc(Cl)c1 | 0 | 98 | 0 | 98 | -5 | . | . | . | . | .
C[C@]12CCC(=O)C=C1C=C[C@@H]1[C@@H]2CC[C@@]2(C)[C@H]1CC[C@@]21CCC(=O)O1 | 76* | 107 | 2 | 106 | 6 | . | . | . | -1 | 8
CCOc1cccc(N2C(=O)CC(NNC(=O)c3ccc(Br)o3)C2=O)c1 (centres undefined) | -12 | 97 | -8 | 102 | 1 | . | . | . | . | .
O=C1CC(c2ccc(F)cc2)C(n2cncn2)C(O)=C1C1NCCc2ccccc21 (centres undefined) | 54* | 99 | -6 | 106 | -3 | . | . | . | -1 | 9
Cc1ccc(NC(=O)CSc2nnnn2-c2cccnc2)c(C)c1 | 2 | 103 | 4 | 97 | 3 | . | . | . | . | .
COc1cc(C(=O)NN2C(=O)NC3(CCC(C)CC3)C2=O)ccc1OC(F)F (centres undefined) | -22 | . | 2 | . | . | . | . | . | . | .

Assay outcomes from PubChem.
